ChEMBL document CHEMBL1671773, “Benzoquinazoline derivatives as new agents affecting DNA processing” (Bioorg Med Chem, 2011)
Activity calls are given as the source filed them. The rule behind the calls is not given here.

Tests used:
HL-60 = assay: Growth inhibition in human HL60 cells after 72 hrs by trypan blue assay; type: functional, cell-based; conditions: HL-60, 72 h
Outline: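 HL-60 cells were grown in RPMI 1640 with 15% heat-inactivated FCS and antibiotics at 37 °C under 5% CO2. 4 × 10⁴ cells per well were seeded, and after 24 h test agents were added to complete medium for 72 h. Viability was read by trypan blue. IC50 is the concentration giving 50% reduction in cell number versus control cultures.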

A-431 = assay: Growth inhibition in human A431 cells after 72 hrs by trypan blue assay; type: functional, cell-based; conditions: A-431, 72 h
Outline: (§1)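 HeLa (F-12 medium) and A431 (D-MEM) cells were grown with 10% heat-inactivated FCS and antibiotics at 37 °C under 5% CO2. 4 × 10⁴ cells per well were seeded for 24 h, then medium was replaced with fresh medium containing test agents for 72 h. Viability was read by trypan blue. IC50 is the concentration halving cell number versus control.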

HeLa [1] = assay: Growth inhibition in human HeLa cells after 72 hrs by trypan blue assay; type: functional, cell-based; outline: as §1
Nucleic Acid [2] = assay: Binding affinity to Salmon testes DNA assessed as drug-DNA complex formation at drug/DNA ratio 0.08 by linear flow dichroism method; type: nucleic-acid assay; conditions: Salmonidae
Nucleic Acid [3] = assay: Induction of Escherichia coli supercoiled pBR322 DNA cleavage at 50 uM after 60mins by gel electrophoresis; type: nucleic-acid assay
Nucleic Acid [4] = assay: Induction of Escherichia coli supercoiled pBR322 DNA cleavage after 60mins by gel electrophoresis; type: nucleic-acid assay
Nucleic Acid [5] = assay: Stabilization of supercoiled pBR322 DNA-human recombinant topoisomerase 2 complex assessed as linear DNA formation at 10 to 100 uM after 60 mins; type: nucleic-acid assay; conditions: Escherichia coli
HeLa [6] = assay: Induction of apoptosis in human HeLa cells assessed as induction of DNA fragmentation at 200 uM after 24 hrs using ethidium bromide staining by agarose gel electrophoresis; type: functional, cell-based
Outline: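 HeLa cells (5 × 10⁵) were preincubated 24 h at 37 °C, then medium was replaced with fresh medium containing test agent; controls received solvent alone. After 24 h, nuclear DNA was extracted and dissolved in TE buffer (10 mM Tris pH 8, 1 mM EDTA). Fragmentation was examined on a 1% agarose gel.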

Nucleic Acid [7] = assay: Binding affinity to Salmon testes DNA assessed as drug-DNA complex formation at drug/DNA ratio 0.16 by linear flow dichroism method; type: nucleic-acid assay; conditions: Salmonidae
[8] = molecular target: DNA topoisomerase 2-alpha (Homo sapiens) (UniProt P11388); assay: Inhibition of human recombinant topoisomerase 2-mediated relaxation of supercoiled pBR322 DNA upt0 100 uM after 60 mins by agarose gel electrophoresis
Outline: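 Supercoiled pBR322 (0.25 µg) was incubated with 1 U topoisomerase II plus compounds for 60 min at 37 °C in 20 µL. The reaction was stopped with SDS stop buffer and 50 µg/mL proteinase K for 30 min at 37 °C. Products were run on a 1% agarose gel at room temperature, then stained with 1 µg/mL ethidium bromide and imaged under UV.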

Nucleic Acid [9] = assay: Stabilization of supercoiled pBR322 DNA-human recombinant topoisomerase 2 complex assessed as linear DNA formation at 8 uM after 60 mins; type: nucleic-acid assay; conditions: Escherichia coli

DNA topoisomerase 2-alpha (Homo sapiens), sequence (P11388 whole entry): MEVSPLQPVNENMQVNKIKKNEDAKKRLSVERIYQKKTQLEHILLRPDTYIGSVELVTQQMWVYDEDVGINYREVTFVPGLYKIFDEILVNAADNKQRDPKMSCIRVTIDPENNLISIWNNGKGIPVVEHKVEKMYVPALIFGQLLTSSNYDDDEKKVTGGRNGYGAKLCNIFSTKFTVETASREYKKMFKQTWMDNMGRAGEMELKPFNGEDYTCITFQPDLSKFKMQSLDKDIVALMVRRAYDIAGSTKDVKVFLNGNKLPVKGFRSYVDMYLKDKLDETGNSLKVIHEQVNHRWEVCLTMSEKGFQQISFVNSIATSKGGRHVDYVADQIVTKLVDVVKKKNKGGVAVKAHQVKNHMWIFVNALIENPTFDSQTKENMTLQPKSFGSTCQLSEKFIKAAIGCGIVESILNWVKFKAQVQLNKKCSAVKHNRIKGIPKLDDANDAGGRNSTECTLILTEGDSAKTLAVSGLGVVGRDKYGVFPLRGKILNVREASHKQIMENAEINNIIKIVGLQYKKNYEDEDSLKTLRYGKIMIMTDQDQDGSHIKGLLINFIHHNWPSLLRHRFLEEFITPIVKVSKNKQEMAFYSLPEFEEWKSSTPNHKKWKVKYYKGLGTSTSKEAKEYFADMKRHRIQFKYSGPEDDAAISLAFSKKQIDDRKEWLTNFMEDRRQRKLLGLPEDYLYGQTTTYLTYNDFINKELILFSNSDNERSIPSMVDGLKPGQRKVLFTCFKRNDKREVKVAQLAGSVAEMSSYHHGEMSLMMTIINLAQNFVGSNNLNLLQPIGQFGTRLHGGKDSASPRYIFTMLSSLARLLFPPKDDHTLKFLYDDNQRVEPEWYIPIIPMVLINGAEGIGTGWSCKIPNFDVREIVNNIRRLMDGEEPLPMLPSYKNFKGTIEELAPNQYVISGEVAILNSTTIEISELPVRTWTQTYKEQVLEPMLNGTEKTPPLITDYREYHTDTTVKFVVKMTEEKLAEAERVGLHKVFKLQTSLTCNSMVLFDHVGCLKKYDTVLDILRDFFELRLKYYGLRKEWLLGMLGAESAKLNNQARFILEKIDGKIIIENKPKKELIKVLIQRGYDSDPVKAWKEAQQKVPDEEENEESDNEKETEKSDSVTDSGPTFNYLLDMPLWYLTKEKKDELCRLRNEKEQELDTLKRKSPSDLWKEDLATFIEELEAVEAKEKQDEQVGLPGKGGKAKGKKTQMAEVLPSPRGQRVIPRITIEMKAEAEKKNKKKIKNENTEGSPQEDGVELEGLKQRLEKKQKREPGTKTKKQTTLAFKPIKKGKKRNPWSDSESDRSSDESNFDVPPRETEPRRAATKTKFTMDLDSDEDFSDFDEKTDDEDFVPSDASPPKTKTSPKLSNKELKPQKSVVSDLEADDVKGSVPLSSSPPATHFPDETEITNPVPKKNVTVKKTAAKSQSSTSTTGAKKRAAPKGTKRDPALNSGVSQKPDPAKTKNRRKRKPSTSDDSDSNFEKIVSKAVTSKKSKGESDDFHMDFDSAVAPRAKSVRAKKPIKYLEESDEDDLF

| Structure (SMILES) | IC50 (HL-60) [µM] | IC50 (A-431) [µM] | IC50 (HeLa [1]) [µM] | Activity (Nucleic Acid [2]) | inhibition (Nucleic Acid [3]) | inhibition (Nucleic Acid [4]) | Activity (Nucleic Acid [5]) | Activity (Nucleic Acid [7]) | inhibition [8] | Activity (Nucleic Acid [9]) | Activity (HeLa [6]) |
| --- | --- | --- | --- | --- | --- | --- | --- | --- | --- | --- | --- |
| CS(=O)(=O)Nc1ccc(Nc2cc3cncnc3c3ccccc23)cc1 | 26.5 | 57.7 | > 100 |  |  |  |  |  |  |  |  |
| Cc1c2ccncc2c(C)c2c1[nH]c1ccccc12 [ELLIPTECINE] | 0.64 | 0.47 | 0.31 |  |  |  |  |  |  |  |  |
| CN(C)CCNc1ncnc2c1ccc1ccccc12 | 61.6 | 50.5 | > 100 | Active |  |  |  | Active | inactive |  |  |
| COc1cc(NS(C)(=O)=O)ccc1Nc1cc2ncncc2c2ccccc12 | 30.7 | 77.7 | > 100 |  |  |  |  |  |  |  |  |
| COc1cc(NS(C)(=O)=O)ccc1Nc1cc2cncnc2c2ccccc12 | 26.9 | > 100 | > 100 |  |  |  |  |  |  |  |  |
| CS(=O)(=O)Nc1ccc(Nc2cc3ncncc3c3ccccc23)cc1 | > 100 | > 100 | > 100 |  |  |  |  |  |  |  |  |

The remaining compounds from weak to strong by IC50 (HL-60), led by results:

| IC50 (HL-60) [µM] | IC50 (A-431) [µM] | IC50 (HeLa [1]) [µM] | Activity (Nucleic Acid [2]) | inhibition (Nucleic Acid [3]) | inhibition (Nucleic Acid [4]) | Activity (Nucleic Acid [5]) | Activity (Nucleic Acid [7]) | inhibition [8] | Activity (Nucleic Acid [9]) | Structure (SMILES) | Activity (HeLa [6]) |
| --- | --- | --- | --- | --- | --- | --- | --- | --- | --- | --- | --- |
| 10.8 | 3.6 | 15.7 | Active | Dose-dependent effect | Active | Active |  |  |  | CN(C)CCNc1cc2cncnc2c2ccccc12 | Active |
| 4.3 | 4.3 | 23.2 | Active | Dose-dependent effect | Active | Active |  |  |  | CN(C)CCNc1cc2ncncc2c2ccccc12 | Active |
| 0.006 | 0.17 | 0.012 |  |  |  |  |  |  | Active | COc1cc(NS(C)(=O)=O)ccc1Nc1c2ccccc2nc2ccccc12 [AMSACRINE] |  |
